A selection: hits, their analogues and other compounds. The true share with any hit is near 2.1%.
XiGFP reactiv – X-chromosome reactivation activator | XiGFP mouse fibroblasts, % GFP-positive cells imaging, 3 d; cells co-treated with 5-aza-dC sensitizer; scaled so ellipticine positive control = 100% | activation, % at 7.58 µM | 360,000 tested, 0.055% active | AID 743238;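 active means mean normalized replicate activation at least 10% and every replicate at or above 10%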;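 further: 0% = median of on-plate neutral control wells and 100% = ellipticine 6 µM median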
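System: XiGFP fibroblasts, SV40-immortalized. Medium: DMEM plus 5-aza-dC sensitizer. Doses: single point. Timing: 3 d treatment, 15 min room-temperature fixation. Control set: ellipticine 6 µM.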
Cneo AK release – causes C. neoformans cell lysis; adenylate kinase release luminescence, 4 h; normalised: neutral wells 0, clomiphene wells 100; lysis activity, % at 15 µM; 360,000 tested, 0.2% active; AID 651654;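 active means mean lysis activity across replicates of at least 80%, whatever share of replicates individually reach that level; inactive means mean lysis activity below 80%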
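Material: C. neoformans cells | Amount: Yeast cell density of 5 × 10^6 cells/mL | Medium: Fresh YPD growth medium | Dosing: Single dose | Times: Static 4 h at 37 °C with compound, 1 h detection | Detection: AK luminescence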
DENV2 CPE – inhibitors of DENV2 cytopathic effect | 350,000 tested, 1.7% active | DENV2-infected cells, cytopathic effect rescue, plate reader | CPE inhibition, % at 9.99 µM; in the data active means CPE inhibition above about 20%, passing the limit was not always enough; tested in BHK-21 cells;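 further: 0% = median of neutral control wells and 100% = median of positive control wells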
Statin myotox sup – suppression of simvastatin myotoxicity; rescue of ATP level, % at 7.49 µM; 330,000 tested, 0.78% active; C2C12 myotubes + simvastatin, ATP luminescence, 48 h; scaled: DMSO 0, geranylgeraniol control 100; AID 602340;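 active means mean ATP rescue above about 67%, or every replicate alone reaching that limit, limit read from the data, passing the limit was not always enough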;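 further: myotubes were challenged with 10 µM simvastatin during compound exposure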
* marks the source's active call; other numbers are inactive results; . = not tested or not shown; ! = a repeat was not active.

SMILES	XiGFP reactiv	Cneo AK release	DENV2 CPE	Statin myotox sup
CCCN1C[C@H](C)[C@H](OC)CN(C)C(=O)c2cc(NC(=O)Nc3c(C)noc3C)ccc2OC[C@H]1C	0	-6	7	1
O=C(N1CCCCCC1)N1CCN(S(=O)(=O)N2CCOCC2)CC1	.	-1	.	-5
COc1ccc(C#Cc2ccc3c(c2)O[C@@H](CN(C)C(=O)Nc2cccc(OC)c2)[C@H](C)CN([C@@H](C)CO)S3(=O)=O)cc1	0	2	-2	-42
CCN(CC)S(=O)(=O)c1ccc(-c2nnco2)cc1	.	3	.	12
C[C@@H]1CN([C@@H](C)CO)C(=O)c2cc(-c3ccccc3F)cnc2O[C@H]1CN(C)C(=O)C1CCC1	0	-2	-10	22
Cc1noc(C)c1NC(=O)N(C)C[C@@H]1Oc2ccc(NS(=O)(=O)c3cccs3)cc2C(=O)N([C@H](C)CO)C[C@H]1C	0	-4	-9	-54
CCOC(=O)C1=C(C)NC(=S)NC1/C=C/c1ccccc1 (stereo unspecified)	36*	4	.	.
O=C(Nc1ccc2c(c1)[C@@H]1C[C@H](CC(=O)N3CCCCC3)O[C@@H](CO)[C@@H]1O2)NC1CCCCC1	0	.	32*	.
CCCN(C)C[C@@H]1OCCCC[C@H](C)Oc2ccc(NC(=O)Cc3ccccc3)cc2C(=O)N([C@@H](C)CO)C[C@@H]1C	0	3	35*	-44
COc1ccc(N2CCN(C(CNC(=O)c3ccc4c(c3)OCO4)c3ccco3)CC2)cc1 (stereo unspecified)	29*	1	2	22
CCCNC(=O)N1CCC2(CC1)CN(Cc1ccccn1)[C@@H](CO)c1c2c2ccc(OC)cc2n1C	0	.	71*	.
Cc1noc(C)c1S(=O)(=O)N(C)C[C@@H]1Oc2ccc(NC(=O)CCCN(C)C)cc2C(=O)N([C@@H](C)CO)C[C@@H]1C	0	1	0	.
O=C(C[C@@H]1CC[C@H]2[C@@H](COC[C@@H](O)CN2Cc2ccc(Cl)cc2)O1)NCc1cccc(F)c1	0	104*	1	35
Cc1noc(C)c1NC(=O)N(C)C[C@@H]1Oc2ccc(NS(=O)(=O)c3cccs3)cc2C(=O)N([C@@H](C)CO)C[C@H]1C	0	-1	38*	-51
COCC(C)n1c(C)cc(C(=O)COC(=O)c2oc3ccccc3c2C)c1C (stereo unspecified)	.	-1	.	73*
O=C(NCC(c1cccnc1)N1CCN(c2ccc(F)cc2)CC1)c1ccc2c(c1)OCO2 (stereo unspecified)	.	0	.	121*
CCCN1C[C@H](C)[C@@H](OC)CN(C)C(=O)c2ccc(NC(=O)c3ccccc3)cc2OC[C@@H]1C	1	.	23*	.
C[C@@H]1CN([C@H](C)CO)C(=O)c2cc(NC(=O)Cc3ccccc3)ccc2O[C@@H]1CN(C)S(=O)(=O)c1ccccc1	0	-6	-10	10
CCOC(=O)COc1ccc(Br)cc1/C=C1\SC(N)=NC1=O	0	0	37*	5
C[C@H]1CN([C@@H](C)CO)C(=O)c2cc(C#CC3CC3)cnc2O[C@@H]1CN(C)Cc1cccc(C(=O)O)c1	0	-13	-1	3
C[C@@H]1CN([C@H](C)CO)C(=O)c2cccc(NC(=O)Nc3ccccc3)c2O[C@@H]1CN(C)S(=O)(=O)c1ccccc1	0	1	-5	65*
C#CCOCCOCCOCCNc1nc(N2CCN(C(=O)[C@H](CCCN=C(N)N)n3cc(C(N)[C@H](C)CC)nn3)CC2)nc(N2CCN(C(=O)[C@H](CCCN=C(N)N)n3cc(C(N)[C@@H](C)CC)nn3)CC2)n1 (stereo partly specified)	.	2	.	6
O=C(C[C@@H]1CC[C@H](NC(=O)c2cccc(F)c2)[C@H](CO)O1)NCc1ccc(Oc2ccccc2)cc1	0	-3	-14	9
CC(C)(C)[C@@H]1C=C(C(=O)N2CCOCC2)O[C@H](OCc2ccc(CO)cc2)C1	0	28	-1	-7
CCc1cc(Cn2nc(-c3ccccc3)cc2C(=O)NCc2cccc(C(F)(F)F)c2)on1	0	1	-4	-2
SMILES	XiGFP reactiv	Cneo AK release	DENV2 CPE	Statin myotox sup
CN1CCC2CC1c1cc(-c3ccc(C(F)(F)F)cc3)ccc12 (stereo unspecified)	0	1	21*	-10
CC1(Cc2cccc(F)c2)C(=O)Nc2ccc(-c3cccnc3)cc21 (stereo unspecified)	0	0	54*	14
COc1cc(OC)cc(-c2c(-c3cccs3)c3cc(-c4ccc5c(c4)OCO5)ccc3n2C)c1	0	-1	14	-17
Cc1noc(C)c1S(=O)(=O)Nc1ccc2c(c1)C(=O)N([C@@H](C)CO)C[C@H](C)[C@@H](CN(C)S(=O)(=O)c1c(C)noc1C)OCCCC[C@H](C)O2	0	3	9	.
CC(=O)N1[C@@H](CO)[C@H](c2ccccc2)C12CN(C(=O)Nc1ccccc1F)C2	0	.	3	.
CCCN1C[C@@H](C)[C@H](OC)CN(C)C(=O)c2ccc(NC(=O)Nc3cccc(F)c3)cc2OC[C@@H]1C	0	-4	-3	-10
CC(=O)N[C@@H]1C[C@@H]2O[C@@H](CO)CC[C@@H]2O[C@@H]1CCc1ccc(-c2ccc(F)cc2)cc1	.	.	5	.
Cc1cccc(NC(=O)C2(c3ccccc3)CC2(Cl)Cl)c1 (stereo unspecified)	.	3	.	7
O=C(Nc1ccc(F)cc1)c1ccccc1NC(=O)C1CCCCC1C(=O)O (stereo unspecified)	0	4	2	30
CSc1ccccc1NS(=O)(=O)c1ccc2c(c1)OCCO2	.	-2	-6	92*
C[C@H]1C=C(C(=O)N2CCN(Cc3ccc4c(c3)OCO4)CC2)O[C@@H](OCc2ccc(CO)cc2)C1	0	-4	24*!	13
COc1ccc(NC(=O)N(C)C[C@@H]2Oc3ccc(NC(=O)Nc4ccccc4)cc3C(=O)N([C@H](C)CO)C[C@@H]2C)cc1	0	-1	8	-11
Cc1ccc2c(c1)-c1c(cnn1CC(=O)O)CO2	.	2	.	92*
C[C@H](NC(=O)C[C@H]1C[C@H]2c3cc(NC(=O)c4cccnc4)ccc3O[C@H]2[C@H](CO)O1)c1ccccc1	0	-3	-7	-2
CCCC(=O)Nc1ccc2c(c1)C(=O)N(C)C[C@@H](OC)[C@@H](C)CN(C(C)=O)[C@@H](C)CO2	0	-1	10	-10
COC(=O)C1CCCN1C(=O)C1CCCN1C(=O)CNC(=O)OCc1ccccc1 (stereo unspecified)	.	-1	.	82*
CC=Cc1ccc2n(c1=O)C[C@H]1[C@H](CO)[C@@H](C(=O)N(C)C)N(CC3CCCC3)[C@@H]21 (mixture of isomers)	0	.	-2	.
COc1ccc(S(=O)(=O)Nc2cccc3c2O[C@@H](CN(C)C(=O)Nc2ccc(F)cc2)[C@@H](C)CN([C@@H](C)CO)C3=O)cc1	-1	2	-2	-59
C[C@@H]1CN([C@H](C)CO)C(=O)Cc2cc(NS(=O)(=O)c3ccc(F)cc3)ccc2O[C@@H]1CN(C)S(C)(=O)=O	0	0	31*	5
CCc1ccccc1NC(=O)c1cnc2n(c1=O)CCS2	0	6	35*	-6
O=C(NCc1ccc2c(c1)OCO2)C(=O)NCC1OCCCN1S(=O)(=O)c1ccccc1 (stereo unspecified)	0	0	41*	4
COc1cccc(S(=O)(=O)N(C)C[C@@H]2OCc3ccccc3-c3ccccc3C(=O)N([C@@H](C)CO)C[C@@H]2C)c1	0	100*	-1	.
O=C(CSCCO)N1CCc2ccccc21	.	24	.	116*
